The nature of experiment [1]: Induction of relaxation in nifedipine-induced carbachol pre-contracted rings of Beagle dog bronchioles incubated for 1 hr. The experiment is classed as functional, tissue-based, Canis lupus familiaris, Bronchiole. The procedure, abridged: (§1)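 Beagle bronchiole rings held at 1 g tension in Krebs at 37°C (with propranolol and phentolamine), primed with 80 mM KCl. Rings were precontracted with 1 µM carbachol, then antagonist (3–100 nM) or vehicle was equilibrated for 1 h. Cumulative PGE2 relaxation curves followed, with final 10 µM nifedipine defining maximal relaxation. KB by the Lew and Angus method.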

A short description of experiment [2]: Induction of relaxation in forskolin-induced carbachol pre-contracted C57BL/6 mouse trachea incubated for 30 mins. The experiment is classed as functional, tissue-based. The essentials: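 Male C57BL/6 tracheal rings at 0.35 g tension in Krebs (95% O2/5% CO2, 37°C). Rings were precontracted with 10 µM carbachol before cumulative half-log PGE2 (0.1 nM–30 µM). Curves were repeated in the same ring after 30 min with 3 nM antagonist or DMSO, and 10 µM forskolin set maximal relaxation. pKB = log(CR−1) − log[B].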

Experiment [3] is described as follows: Induction of relaxation in nifedipine-induced carbachol pre-contracted rings of Beagle dog bronchioles incubated for 1 hr relative to control. The experiment is classed as functional, Canis lupus familiaris, Bronchiole. Set-up: scale not given: the % may be the effect or the level left. The essentials:
as §1

A short description of experiment [4]: Inhibition of EFS-induced contraction of human myometrium incubated for 60 mins. The experiment is classed as functional, tissue-based. The essentials:
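Human myometrial strips (donors aged 24–76) in a 15 mL Krebs bath at 37°C, under EFS at 15 V, 1.5 ms pulses, 10 s every 100 s, at a submaximal 15 Hz. Antagonist (10 or 100 nM) or vehicle was equilibrated for 60 min. Cumulative butaprost (0.1 nM–10 µM) or PGE2 (0.1 nM–3 µM) was given for at least five EFS responses per concentration. pKB was calculated from same-donor concentration ratios.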

The nature of experiment [5]: Induction of relaxation in […] C57BL/6 mouse trachea at 0.1 to 30 uM incubated for 30 mins relative to control (reference value: 21.6 +/- 8.8%). The conditions noted are these: dose 0.1-30 µM, 0.5 h. Type of experiment: functional. Set-up: scale not given: the % may be the effect or the level left.

The structures appear in SMILES notation.

For `CCCCC[C@H](O)/C=C/[C@H]1[C@H](O)CC(=O)[C@@H]1C/C=C\CCCC(=O)O` [DINOPROSTONE], the EC50 (usually the concentration giving half of the maximal effect) turned out to be 90 nM in experiment [1] and 133 nM in experiment [2]. For the same molecule, the Activity came out at 82% in experiment [3] and 65.4% in experiment [5]. In experiment [4], the midpoint of inhibition, the IC50, lay at 17.3 nM.

The record behind these values is ChEMBL document CHEMBL5653608 (Br J Pharmacol, 2011).
